From publication PMC9165588 (European journal of medicinal chemistry, 2022)
Entries after “also recorded” stand apart in the source; their conditions may differ. Structures can show the parent of a compound that is named as a salt.

Legend:
[1] = molecular target: T1, HAT domain (1195-1673) of human p300 (Homo sapiens, UniProt Q09472); assay: p300 HAT inhibition assay; format: biochemical; conditions: for inhibitory activity against p300 HAT (in words): initial screen at 10 μM; for inhibition at 10 µM: read-out: inhibition of p300 HAT at 10 μM
T1 sequence (Q09472 1195-1673): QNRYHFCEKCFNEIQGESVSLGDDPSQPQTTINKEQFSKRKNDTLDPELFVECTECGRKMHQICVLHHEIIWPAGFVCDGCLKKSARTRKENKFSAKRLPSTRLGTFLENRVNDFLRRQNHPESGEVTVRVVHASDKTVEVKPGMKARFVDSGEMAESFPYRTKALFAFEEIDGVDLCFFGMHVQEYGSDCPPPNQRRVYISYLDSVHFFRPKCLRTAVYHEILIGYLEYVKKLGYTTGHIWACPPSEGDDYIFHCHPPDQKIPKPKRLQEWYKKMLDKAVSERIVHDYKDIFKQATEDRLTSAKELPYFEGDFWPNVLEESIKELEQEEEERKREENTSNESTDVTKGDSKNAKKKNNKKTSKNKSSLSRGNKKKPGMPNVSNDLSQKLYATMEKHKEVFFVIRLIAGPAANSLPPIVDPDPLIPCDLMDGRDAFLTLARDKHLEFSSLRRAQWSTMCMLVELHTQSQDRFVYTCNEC

Kasumi-1 leukemia cells = assay: Western blot of cellular histone H3 lysine acetylation; format: cell-based, human; conditions: Kasumi-1 cells, 12h, 5 and 10 μM
Method in brief: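 Kasumi-1 cells (10⁶ per well) were exposed to test compound at various concentrations for 12 h. Total histones were extracted with a kit, and 2 μg protein was resolved by SDS-PAGE and transferred to PVDF. Blots were probed with antibodies to H3K9Ac, H3K18Ac, H3K27Ac and total H3, then an anti-rabbit IgG secondary.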

LSD1 [2] = molecular target: T2, LSD1 (Homo sapiens, UniProt O60341); assay: LSD1 inhibition; format: biochemical
[3] = molecular target: T3, binding between p300 HAT and histone H4 (Homo sapiens, UniProt Q09472); assay: ALPHA assay of p300 HAT-histone H4 peptide binding
T3 sequence (Q09472 1195-1673): T1 sequence (Q09472 1195-1673)

PCAF = PCAF (Homo sapiens, UniProt Q92831); assay: PCAF HAT inhibition assay; format: biochemical
Chain of PCAF (Q92831 whole entry): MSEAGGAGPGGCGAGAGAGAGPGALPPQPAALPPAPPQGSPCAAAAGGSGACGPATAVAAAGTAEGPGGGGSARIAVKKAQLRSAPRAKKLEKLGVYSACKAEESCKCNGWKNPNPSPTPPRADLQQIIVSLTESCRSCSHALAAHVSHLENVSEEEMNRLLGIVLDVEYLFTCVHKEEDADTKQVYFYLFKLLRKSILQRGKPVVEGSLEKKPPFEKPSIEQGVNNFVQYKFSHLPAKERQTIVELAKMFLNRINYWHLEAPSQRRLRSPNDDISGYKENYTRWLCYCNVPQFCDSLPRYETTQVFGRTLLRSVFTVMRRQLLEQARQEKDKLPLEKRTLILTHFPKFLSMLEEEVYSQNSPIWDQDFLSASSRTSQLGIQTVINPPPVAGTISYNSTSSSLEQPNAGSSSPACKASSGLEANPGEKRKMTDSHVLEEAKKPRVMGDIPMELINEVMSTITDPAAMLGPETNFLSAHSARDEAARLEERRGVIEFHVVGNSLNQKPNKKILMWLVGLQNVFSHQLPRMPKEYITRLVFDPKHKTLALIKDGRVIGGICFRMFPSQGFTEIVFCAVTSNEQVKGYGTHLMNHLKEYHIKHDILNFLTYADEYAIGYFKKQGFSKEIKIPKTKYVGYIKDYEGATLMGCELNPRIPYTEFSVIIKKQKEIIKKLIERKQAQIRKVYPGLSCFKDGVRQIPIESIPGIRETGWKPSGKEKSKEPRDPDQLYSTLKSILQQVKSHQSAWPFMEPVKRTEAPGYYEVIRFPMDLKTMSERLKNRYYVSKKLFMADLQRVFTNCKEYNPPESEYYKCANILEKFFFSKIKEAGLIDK
Method in brief: (§1)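 Radiometric acetyltransfer assay. HAT enzyme (10 nM) was preincubated with test compound for 10 min at 25 °C in 50 mM phosphate buffer, pH 7.0, with 0.01% Brij-35. After 30 min at 25 °C, stopped with 6 N formic acid. Spotted on P81 paper, washed 3× in 50 mM NaHCO₃, scintillation counted.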

Myst3 = Myst3 (Homo sapiens, UniProt Q92794); assay: Myst3 HAT inhibition assay; format: biochemical
Chain of Myst3 (Q92794 whole entry): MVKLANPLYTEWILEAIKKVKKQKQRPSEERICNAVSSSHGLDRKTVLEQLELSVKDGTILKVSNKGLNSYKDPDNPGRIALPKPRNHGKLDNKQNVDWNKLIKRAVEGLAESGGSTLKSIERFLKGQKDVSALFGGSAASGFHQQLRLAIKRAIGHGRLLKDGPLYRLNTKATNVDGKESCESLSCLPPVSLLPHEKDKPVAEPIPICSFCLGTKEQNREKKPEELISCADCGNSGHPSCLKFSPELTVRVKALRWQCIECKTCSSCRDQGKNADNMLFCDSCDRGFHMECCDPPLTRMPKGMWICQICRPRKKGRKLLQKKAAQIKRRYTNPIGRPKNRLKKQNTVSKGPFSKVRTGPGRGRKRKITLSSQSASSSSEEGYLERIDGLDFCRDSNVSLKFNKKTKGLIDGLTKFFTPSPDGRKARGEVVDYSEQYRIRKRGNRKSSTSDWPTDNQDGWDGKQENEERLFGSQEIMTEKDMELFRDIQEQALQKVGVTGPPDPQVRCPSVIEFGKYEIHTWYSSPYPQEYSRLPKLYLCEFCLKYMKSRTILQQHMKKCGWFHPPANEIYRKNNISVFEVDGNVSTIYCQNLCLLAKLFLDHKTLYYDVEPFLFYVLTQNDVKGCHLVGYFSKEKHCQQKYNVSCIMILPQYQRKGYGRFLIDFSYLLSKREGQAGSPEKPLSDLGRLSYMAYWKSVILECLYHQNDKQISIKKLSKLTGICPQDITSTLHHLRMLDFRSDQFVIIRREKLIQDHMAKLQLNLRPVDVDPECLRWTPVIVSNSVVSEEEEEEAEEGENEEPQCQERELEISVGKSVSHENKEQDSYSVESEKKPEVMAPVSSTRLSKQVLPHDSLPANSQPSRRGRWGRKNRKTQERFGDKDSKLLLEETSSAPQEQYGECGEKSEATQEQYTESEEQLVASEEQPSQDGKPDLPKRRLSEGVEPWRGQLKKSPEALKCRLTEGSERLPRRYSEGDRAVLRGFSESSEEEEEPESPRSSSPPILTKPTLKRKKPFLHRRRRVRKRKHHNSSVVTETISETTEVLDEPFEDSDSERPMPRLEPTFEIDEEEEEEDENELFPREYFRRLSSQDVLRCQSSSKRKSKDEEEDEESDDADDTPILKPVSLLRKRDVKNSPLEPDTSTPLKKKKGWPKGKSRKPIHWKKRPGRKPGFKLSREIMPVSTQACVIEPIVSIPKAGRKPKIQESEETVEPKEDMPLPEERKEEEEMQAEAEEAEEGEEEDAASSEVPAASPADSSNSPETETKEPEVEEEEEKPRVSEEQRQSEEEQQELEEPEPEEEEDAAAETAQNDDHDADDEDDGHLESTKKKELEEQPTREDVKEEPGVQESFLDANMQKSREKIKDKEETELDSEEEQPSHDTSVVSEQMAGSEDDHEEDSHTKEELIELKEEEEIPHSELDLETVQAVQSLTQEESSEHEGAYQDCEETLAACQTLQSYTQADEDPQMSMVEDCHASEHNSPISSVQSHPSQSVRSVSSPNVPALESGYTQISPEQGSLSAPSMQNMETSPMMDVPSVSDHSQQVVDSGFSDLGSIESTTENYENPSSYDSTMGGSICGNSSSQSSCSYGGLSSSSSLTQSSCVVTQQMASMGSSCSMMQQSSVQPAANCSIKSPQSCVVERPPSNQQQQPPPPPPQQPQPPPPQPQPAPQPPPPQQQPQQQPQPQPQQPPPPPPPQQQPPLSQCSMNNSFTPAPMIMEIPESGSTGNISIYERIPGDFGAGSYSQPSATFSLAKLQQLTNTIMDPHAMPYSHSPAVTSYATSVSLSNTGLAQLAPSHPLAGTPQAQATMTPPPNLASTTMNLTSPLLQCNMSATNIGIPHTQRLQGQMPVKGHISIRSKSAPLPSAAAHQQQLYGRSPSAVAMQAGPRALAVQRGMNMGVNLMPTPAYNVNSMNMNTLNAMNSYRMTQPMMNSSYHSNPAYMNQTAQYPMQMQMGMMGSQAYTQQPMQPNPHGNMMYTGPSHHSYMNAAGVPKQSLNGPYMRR
Method in brief: as §1

LSD1 [4] = molecular target: T2, LSD1; conditions: read-out: IC50 against LSD1; cited from earlier work
PANC-1 = conditions: read-out: Antiproliferative activity EC50; cited from earlier work
MDA-PANC-28 = conditions: read-out: Antiproliferative activity EC50; cited from earlier work
MCF-7 = conditions: read-out: Antiproliferative activity EC50; cited from earlier work

SMILES: N#Cc1ccc(-c2ncc(OCC3CCNCC3)nc2-c2ccc(Br)cc2)cc1 [Compound 23]
- inhibitory activity against p300 HAT (in words) [1]: failed to improve the inhibitory activity

SMILES: NCc1ccc(-c2ncc(OCC3CCNCC3)nc2-c2ccc(CN)cc2)cc1 [Compound 27, ((5-(Piperidin-4-ylmethoxy)pyrazine-2,3-diyl)bis(4,1-phenylene))dimethanamine Hydrochloride]
- activity enhancement against p300 HAT compared to compound 3 ([1]; relative to compound 3): ~ 2 fold
- acetylation of H3K9 in cells (Kasumi-1 leukemia cells): dose-dependently inhibit
- acetylation of H3K18 in cells (Kasumi-1 leukemia cells): not significantly affected
- acetylation of H3K27 in cells (Kasumi-1 leukemia cells): dose-dependently inhibit

SMILES: c1cc(-c2ccc(-c3ncc(OCC4CCNCC4)nc3-c3ccc(-c4ccoc4)cc3)cc2)co1 [Compound 29, 2,3-bis(4-(Furan-3-yl)phenyl)-5-(piperidin-4-ylmethoxy)pyrazine hydrochloride]
- inhibition of LSD1 activity at 100 μM (in words) (LSD1 [2]): did not significantly inhibit
- effect on p300 HAT-histone H4 binding (in words) [3]: can dose-dependently disrupt the binding
- inhibition of PCAF activity at 100 μM (in words) (PCAF): did not significantly inhibit
- inhibition of Myst3 activity at 100 μM (in words) (Myst3): did not significantly inhibit
- mode of inhibition against cofactor Ac-CoA ([1]; IC50 versus Ac-CoA 1 - 50 μM): likely non-competitive against the enzyme cofactor Ac-CoA
- mode of inhibition against substrate histone ([1]; IC50 versus histone peptide 2 - 100 μM): competitive against the substrate histone
- more activity against p300 HAT than initial lead compound 3 ([1]; relative to compound 3): > 4 ×
- acetylation of H3K9 in cells (Kasumi-1 leukemia cells): almost depleted
- acetylation of H3K18 in cells (Kasumi-1 leukemia cells): significantly inhibited
- acetylation of H3K27 in cells (Kasumi-1 leukemia cells): almost depleted

SMILES: c1cc(-c2ccc(-c3ncc(OCC4CCNCC4)nc3-c3ccc(-c4ccncc4)cc3)cc2)ccn1 [Compound 31, 5-(Piperidin-4-ylmethoxy)-2,3-bis(4-(pyridin-4-yl)phenyl)pyrazine hydrochloride]
- inhibition at 10 µM [1]: 37 to 39%

SMILES: c1ccc(-c2cc(OCC3CCNCC3)cnc2-c2ccccc2)cc1 [Compound 1, 5,6-diphenyl-3-(piperidin-4-ylmethoxy)pyridine]
- IC50 (LSD1 [4]): > 100 µM

SMILES: NCCCOc1cnc(-c2ccc(Br)cc2)c(-c2ccc(Br)cc2)n1 [Compound 6, 3-((5,6-bis(4-bromophenyl)pyrazin-2-yl)oxy)propan-1-amine hydrochloride]
- effect on p300 HAT-histone H4 binding (in words) [3]: not significantly inhibited
- disruption of p300 HAT-histone H4 binding at 100 μM (in words) ([3]; 100 μM): did not significantly disrupt the binding
- acetylation of H3K9 in cells (Kasumi-1 leukemia cells): did not significantly reduce
- acetylation of H3K18 in cells (Kasumi-1 leukemia cells): did not significantly reduce
- acetylation of H3K27 in cells (Kasumi-1 leukemia cells): did not significantly reduce

SMILES: CNCCOc1cnc(-c2ccc(Br)cc2)c(-c2ccc(Br)cc2)n1 [Compound 9, 2-((5,6-bis(4-bromophenyl)pyrazin-2-yl)oxy)-N-methylethan-1-amine hydrochloride]
- inhibitory activity against p300 HAT (in words) [1]: weak inhibitors

SMILES: N#Cc1ccc(-c2nc(OCC3CCNCC3)cnc2-c2ccc(Br)cc2)cc1 [Compound 22]
- inhibitory activity against p300 HAT (in words) [1]: failed to improve the inhibitory activity

SMILES: NCCOc1cnc(-c2ccc(Br)cc2)c(-c2ccc(Br)cc2)n1 [Compound 8, 2-((5,6-bis(4-bromophenyl)pyrazin-2-yl)oxy)ethan-1-amine hydrochloride]
- inhibitory activity against p300 HAT (in words) [1]: weak inhibitors

SMILES: Cc1ccc(-c2ncc(OCC3CCNCC3)cc2-c2ccc(CO)cc2)cc1 [Compound 2]
- IC50 (LSD1 [4]): > 100 µM

SMILES: c1ccc(-c2ccc(-c3ncc(OCC4CCNCC4)nc3-c3ccc(-c4ccccn4)cc3)cc2)nc1 [Compound 30, 5-(Piperidin-4-ylmethoxy)-2,3-bis(4-(pyridin-2-yl)phenyl)pyrazine hydrochloride]
- inhibition at 10 µM [1]: 37 to 39%

SMILES: CNC(=O)Nc1ccc2c(c1)CC[C@@]21OC(=O)N(CC(=O)N(Cc2ccc(F)cc2)[C@@H](C)C(F)(F)F)C1=O [Compound A-485]
- EC50 (PANC-1): > 30 µM
- effect on p300 HAT-histone H4 binding (in words) [3]: not significantly inhibited; also recorded: did not affect the p300 HAT-histone H4 interaction
- EC50 (MDA-PANC-28): > 30 µM
- EC50 (MCF-7): > 30 µM

SMILES: Brc1ccc(-c2ncc(OCC3CCNCC3)nc2-c2ccc(Br)cc2)cc1 [Compound 3]
- effect on p300 HAT-histone H4 binding (in words) [3]: can dose-dependently disrupt the binding
- IC50 (LSD1 [4]): 52.4 µM

SMILES: CC(=O)NCCOc1cnc(-c2ccc(Br)cc2)c(-c2ccc(Br)cc2)n1 [Compound 10, N-(2-((5,6-bis(4-bromophenyl)pyrazin-2-yl)oxy)ethyl)acetamide hydrochloride]
- inhibitory activity against p300 HAT (in words) [1]: inactive
